Most compounds without a hit are left out; they make up all but 3.1% or so of the library.
PRMT1 FP inh = blocks human protein arginine methyltransferase 1. Q99873. recombinant PRMT1, activity-based probe fluorescence polarization. actives 1.3% (n = 370,000). AID 652257. inhibition, % at 2.79 µM;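 active means inhibition above about 21% made by adding two undisclosed values, limit read from the data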
UHRF1 binding = human UHRF1 methylated DNA binding inhibitors; Q96T88; UHRF1 binding to methylated oligo, TR-FRET; inhibition, % at 4.4 µM; actives 0.75% (n = 370,000); AID 687016; in the data active means inhibition above about 21%;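 further: UHRF1 SRA domain binding a hemimethylated CpG hairpin DNA probe; 0% = median of test compound wells and 100% = reference inhibitor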
LEDGF integ inh = blocks HIV-1 LEDGF/p75-dependent DNA integration. inhibition, % at 3.7 µM. actives 0.64% (n = 370,000). TR-FRET IN-LEDGF/p75 DNA integration, Eu/Cy5;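 active means inhibition above the screen-wide mean plus 3 SD, cut at about 13% in these data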;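 further: signal is the Cy5 over europium emission ratio at 671 and 618 nm; 0% = plate median of compound wells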
MBD2 inh = blocks human MBD2 binding to methylated DNA; Q9UBB5; actives 0.31% (n = 370,000); TR-FRET, MBD2 binding to methylated oligonucleotide; AID 686964; inhibition, % at 4.4 µM; in the data active means inhibition above about 13%
Target sequence (Q9UBB5 whole entry, looked up): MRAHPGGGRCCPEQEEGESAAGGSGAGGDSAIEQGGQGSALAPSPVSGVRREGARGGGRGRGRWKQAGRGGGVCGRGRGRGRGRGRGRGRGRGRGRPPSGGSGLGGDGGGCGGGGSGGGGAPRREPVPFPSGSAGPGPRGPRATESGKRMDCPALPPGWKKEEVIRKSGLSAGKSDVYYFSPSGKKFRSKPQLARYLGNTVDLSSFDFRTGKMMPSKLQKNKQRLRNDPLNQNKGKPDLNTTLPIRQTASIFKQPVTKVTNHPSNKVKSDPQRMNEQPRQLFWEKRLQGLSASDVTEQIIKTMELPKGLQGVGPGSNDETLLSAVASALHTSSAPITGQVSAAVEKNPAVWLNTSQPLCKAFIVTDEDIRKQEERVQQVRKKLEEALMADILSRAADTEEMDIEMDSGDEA
RBBP9 inhibitor = inhibitors of human serine hydrolase RBBP9; inhibition, % at 7.94 µM; O75884; actives 0.2% (n = 220,000); AID 1515; recombinant RBBP9, FP-Rh probe fluorescence polarization;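 active means inhibition above the campaign mean of all tested compounds plus 3 SD, cut at about 14% in these data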;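 further: plate controls were DMSO wells with RBBP9 for no effect and wells lacking RBBP9 protein for full effect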
Target sequence (O75884 whole entry, looked up): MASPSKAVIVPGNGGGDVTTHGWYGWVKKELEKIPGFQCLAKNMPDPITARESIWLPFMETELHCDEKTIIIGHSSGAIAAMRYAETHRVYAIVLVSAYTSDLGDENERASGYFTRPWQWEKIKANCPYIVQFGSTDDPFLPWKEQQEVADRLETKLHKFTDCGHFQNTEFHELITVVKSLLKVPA
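System: RBBP9 protein / Quantity: 2.5 µM RBBP9 dispensing solution, before mixing / Also added: Serine-hydrolase probe FP-Rh, 375 nM pre-mixing / Dosing: 7.94 µM single dose, 0.794% DMSO / Timing: enzyme-compound preincubation 30 min, then probe labeling 45 min, 25 °C / Signal: FP readout at 525/598 nm / Controls: DMSO-treated enzyme wells and wells lacking RBBP9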
ABHD5 PLIN5 PPI = blocks binding of human ABHD5 to perilipin-5. Q00G26+Q8WTS1. actives 0.78% (n = 360,000). Split G. princeps luciferase complementation, luminescence, 4 h. inhibition, % at 4 µM;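 active means inhibition above the mean inhibition across every tested compound plus 3 SD, cut at about 22% in these data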;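 further: 0% = DMSO only wells and the 100% control is not disclosed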
ABHD5-PLIN5 conf = confirmation of human ABHD5-PLIN5 interaction inhibitors; shares compounds with ABHD5 PLIN5 PPI; biochemical ABHD5-PLIN5 interaction, luminescence; inhibition, % at 4 µM; actives 67% (n = 2,200); in the data active means inhibition above about 23%;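 further: 0% = DMSO vehicle wells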
HNF4 counter = HNF4 split-luciferase signal hit, counter-screen. HNF4 dimerization, luminescence, biochemical. inhibition, % at 4 µM. AID 651674. actives 77% (n = 2,200). shares compounds with ABHD5 PLIN5 PPI;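 active means mean inhibition across replicate wells exceeding the computed hit threshold, cut at about 13% in these data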;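 further: light from luciferase halves that rejoin when HNF4 fusion proteins dimerize; 0% = DMSO only wells and the 100% control is not given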
PRMT1 inh conf = PRMT1 (human) inhibition, FP confirmation; inhibition, % at 2.79 µM; AID 687036; actives 42% (n = 3,300); recombinant His-PRMT1, activity-based probe fluorescence polarization; shares compounds with PRMT1 FP inh;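 active means mean inhibition across replicates above the hit cutoff derived for the earlier primary screen, cut at about 22% in these data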
The depositor's hits bear a star; . = no result given.

SMILES | PRMT1 FP inh | UHRF1 binding | LEDGF integ inh | MBD2 inh | RBBP9 inhibitor | ABHD5 PLIN5 PPI | ABHD5-PLIN5 conf | HNF4 counter | PRMT1 inh conf
C=C(C)c1cccc(C(C)(C)NC(=O)N2CCN(CC)CC2)c1 | -2 | 1 | -2 | -4 | -2 | 1 | . | . | .
O=c1oc2cc(O)ccc2s1 | 86* | 3 | -2 | -1 | . | -16 | . | . | 33*
Nc1ccccc1SC(CC(=O)c1ccccc1)c1ccc([N+](=O)[O-])cc1 (stereo not drawn) | 83* | 9 | 1 | -5 | . | 71* | 70* | 85* | 61*
COC(=O)[C@]12C[C@H](CC(=O)NCC3CCCCC3)C(=O)N(Cc3ccco3)C1=C[C@H](C(C)C)O[C@@H]2C1CC1 | 3 | -2 | -1 | -3 | . | . | . | . | .
OCCn1c(-c2ccc3c(c2)OCO3)csc1=Nc1ccccc1 | 32* | 0 | -1 | 0 | 2 | -8 | . | . | 1
Cc1ccccc1NC(=O)N(C)[C@H]1C[C@H]2c3[nH]c4c(-c5ccc6c(c5)OCO6)cccc4c3CCN2C[C@H]1[C@H](C)O | 1 | 0 | -3 | 3 | . | . | . | . | .
CCCNC(=O)c1ccc(N2CCC3(CC2)CC(c2ccccc2)=NO3)c(NC(=O)c2ccccc2)c1 | -2 | -1 | -1 | -3 | . | 4 | . | . | .
COc1ccc(S(=O)(=O)N(C(=O)C(C)C)c2ccc3oc(=O)sc3c2)cc1 | 68* | -2 | -6 | 0 | -3 | 32* | -71 | 39* | 39*
C/C(=N\Nc1ncc(Cl)cc1Cl)c1ccc(C#N)cc1 | 1 | -1 | 6 | -2 | -5 | 11 | . | . | .
O=C(CN1C(=O)COc2ccccc21)NCCCN1CCOCC1 | 3 | -1 | -4 | 4 | . | 3 | . | . | .
COc1cccc(CNC(=O)[C@H]2CCCN2C(=O)[C@H]2CCCN2C(=O)c2ccccc2C(F)(F)F)c1 | 3 | -1 | -2 | -2 | . | . | . | . | .
Cc1ccc(/C=C/C(=O)NCC2COc3ccccc3O2)o1 (stereo not drawn) | 34* | -4 | 2 | -3 | -1 | 24* | 49* | 63* | 30*
Brc1ccc(N2O[C@H]3C=C[C@@H]2C3)nc1 | 15 | -4 | 3 | -1 | . | . | . | . | .
C/C(=N/Nc1ccnc2cc(Cl)ccc12)c1ccc(N)cc1 | 3 | -4 | 0 | -5 | . | -1 | . | . | .
COC(=O)c1cc(-c2c(C)noc2C)c(=O)n2c1CCC2 | -4 | 0 | 6 | -7 | . | . | . | . | .
CCOC(=O)C1Nc2ccc(OC(F)(F)F)cc2C2C=CCC12 (stereo not drawn) | 13 | -5 | 0 | 0 | . | 11 | . | . | .
O=C(Nc1ccccc1Cl)C(Cl)C(=O)c1ccccc1 (stereo not drawn) | -2 | -5 | 1 | -3 | -10 | -17 | . | . | .
Cc1ccc(-n2sc3cc(F)ccc3c2=O)c(C)c1 | 92* | -1 | -4 | -3 | . | 66* | 63* | 116* | 81*
O=C1C(Cl)=C(NCCc2ccccc2)C(=O)c2ccccc21 | 66* | -17 | 7 | -18 | . | 27* | 88* | 104* | 96*
CC(C)(C)c1cc(C(=O)CCN2CCOCC2)cc(C(C)(C)C)c1O | 36* | 4 | 4 | 2 | . | 32* | 12 | 32* | 13
Fc1cccc(Cc2c(-c3ccco3)nc3ccc(Br)cn23)c1 | 34* | 9 | 5 | 2 | . | 72* | 44* | 78* | 11
Clc1ccc(-c2cc3ccccc3[nH]2)cc1 | 0 | -1 | 0 | -4 | -12 | -19 | . | . | .
C#CCNC(=O)CSCc1nc(-c2ccc(OCC)cc2)oc1C | 10 | 1 | -1 | 8 | . | . | . | . | .
O=C1CCCN1CCC1CCN(C2CC(=O)N(Cc3ccc(N4CCCC4=O)cc3)C2=O)CC1 (stereo not drawn) | 93* | 5 | 3 | 9 | -2 | 17 | . | . | 7
COCc1[nH]nc2c1C(c1ccc(F)cc1)NC2=O (stereo not drawn) | -4 | 1 | -1 | 1 | . | . | . | . | .
SMILES | PRMT1 FP inh | UHRF1 binding | LEDGF integ inh | MBD2 inh | RBBP9 inhibitor | ABHD5 PLIN5 PPI | ABHD5-PLIN5 conf | HNF4 counter | PRMT1 inh conf
O=C(Nc1cccc(NC(=O)c2ccc(Br)o2)c1)c1ccccc1 | -1 | 8 | 3 | -2 | . | 3 | . | . | .
COCCN=C1Sc2nc3c(C)cccc3cc2CN1Cc1ccco1 | 29* | -1 | 2 | 1 | -19 | 16 | . | . | 15
O=[N+]([O-])c1ccc(C(O)CN2CCN(c3ccccc3)CC2)cc1 (stereo not drawn) | -1 | 1 | -3 | 0 | . | 6 | . | . | .
O=C(Nc1c(-c2ccccc2)[nH][nH]c1=O)c1ccc(-c2ccccc2)cc1 | -1 | -6 | -2 | 4 | . | -30 | . | . | .
COC(=O)C[C@H]1CC[C@@H]2[C@H](COc3ccc(NC(=O)C(C)C)cc3C(=O)N2C)O1 | 4 | 8 | -2 | 2 | . | . | . | . | .
COc1ccc(NC(=O)CSc2c3c(nc4ccccc24)CCCC3)c(OC)c1 | 26* | 3 | -7 | 3 | -13 | 25* | 29* | 44* | 26*
COc1cc(N=c2ssnc2Cl)cc(OC)c1OC | 97* | -10 | 4 | 5 | -9 | 61* | 68* | 103* | 90*
C=C[C@]1(C)C=C2C(=O)[C@@]3(O)OC(=O)[C@@]4(CCCC(C)(C)[C@H]34)[C@@]2(O)CC1 | 61* | -2 | -9 | -6 | . | 72* | 61* | 81* | 6
Fc1cccc(Cc2c(-c3ccco3)nc3c4ccccc4ccn23)c1 | 30* | 20 | -1 | 9 | . | 26* | 13 | 23* | 10
O=C(OCc1cc(=O)n2ccsc2n1)c1ccccc1O | 2 | 0 | -3 | 2 | . | 0 | . | . | .
COC(CNC(=O)[C@H](Cc1ccccc1)NCC(=O)NC1CCCCC1)OC | -1 | 2 | -2 | 6 | . | . | . | . | .
O=C(Nc1ccc(F)cc1)OCc1cn(Cc2ccc(F)cc2F)nn1 | -2 | 1 | -1 | -9 | . | . | . | . | .
Cc1cc(NS(=O)(=O)c2ccc(NC(=O)Cc3ccc(Cl)c(F)c3)cc2)no1 | 1 | 0 | 0 | -1 | . | . | . | . | .
O=C(c1ccc(-c2ccc([N+](=O)[O-])cc2)o1)N1CCCCCCC1 | 31* | 1 | -2 | 2 | . | 39* | 42* | 33* | -1
